GASC1 inh: KDM4C (human) demethylase inhibition; Q9H3R0; inhibition, % at 12.5 µM; 96,000 compounds, 0.15% hits; GST-KDM4C 2-372, H3K9me3 peptide, LANCE TR-FRET;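 active means mean replicate inhibition above about 25%, with at least 55% of replicates also reaching it, limit read from the data, passing the limit was not always enough; inconclusive means only one of those two conditions met; inactive means neither condition met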
Target sequence (Q9H3R0 2-372 limits assumed): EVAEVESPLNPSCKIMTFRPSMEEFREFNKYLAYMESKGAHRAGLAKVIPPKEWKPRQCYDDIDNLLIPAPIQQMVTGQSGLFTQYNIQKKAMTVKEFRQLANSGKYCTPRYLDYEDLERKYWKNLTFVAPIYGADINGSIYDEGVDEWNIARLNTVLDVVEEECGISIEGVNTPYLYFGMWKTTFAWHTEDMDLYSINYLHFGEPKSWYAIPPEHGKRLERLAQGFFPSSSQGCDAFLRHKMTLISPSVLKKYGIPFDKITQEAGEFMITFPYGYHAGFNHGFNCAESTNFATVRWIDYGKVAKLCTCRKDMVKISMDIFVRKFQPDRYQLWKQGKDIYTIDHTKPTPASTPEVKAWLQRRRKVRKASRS
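Material: GST-tagged GASC-1 (JMJD2C) catalytic fragment, aa 2-372 / Quantity: enzyme final amount 10 nM / Medium: HEPES buffer, pH 7.5, plus ascorbate / Doses: one test concentration per compound / Incubation: 30 min reaction, 60 min detection, RT / Measured by: LANCE TR-FRET / Read-out: inhibition from TR-FRET ratio decrease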
IDH1 R132H inh: inhibitors of human IDH1 R132H. O75874. IDH1 R132H reductase, diaphorase/resazurin fluorescence, 60 min. inhibition, % at 10 µM. 70,000 compounds, 0.18% hits. AID 624101; in the data active means inhibition above about 34%; inconclusive means no clear call, values can overlap the other calls; inactive means below about 11%;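 further: 0% = DMSO and 100% = no enzyme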
Pf Dd2 inh: blocks growth of Plasmodium falciparum Dd2 parasites; P. falciparum Dd2 growth, SYBR Green, 72 h; stronger effect = lower value; activity change, % at 10 µM; 94,000 compounds, 2.3% hits; AID 1159554; in the data active means activity change below about -80%; inconclusive means no clear call, values can overlap the other calls
T cruzi growth-1: inhibitors of T. cruzi proliferation | T. cruzi beta-gal in NIH3T3, GalScreen luminescence, 90 h | inhibition, % at 8.34 µM | 77,000 compounds, 5.9% hits | AID 624255;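 active means mean inhibition above about 93%, with at least 55% of replicates each passing it, limit read from the data, passing the limit was not always enough; inconclusive means only one of those two conditions holds; inactive means neither condition holds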
T cruzi growth-2: Trypanosoma cruzi proliferation inhibition; inhibition, % at 8.35 µM; T. cruzi beta-gal in NIH3T3, GalScreen luminescence, 90 h; 5,600 compounds, 72% hits; shares compounds with T cruzi growth-1;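 active means mean replicate inhibition above about 95% and at least 55% of replicates individually reaching it, limit read from the data; inconclusive means only one of the two criteria is met; inactive means neither criterion is met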
T cruzi growth-3: blocks T. cruzi growth in NIH3T3 host cells; AID 651740; 5,600 compounds, 21% hits; T. cruzi beta-gal in NIH3T3, GalScreen luminescence, 90 h; shares compounds with T cruzi growth-1; inhibition, % at 2.09 µM;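 active means mean inhibition above about 95%, with at least 55% of replicates also reaching it, limit read from the data; inconclusive means meets just one of the two conditions; inactive means meets neither condition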;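 further: plate controls were neutral control median for no effect and positive control median for full effect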
NIH3T3 tox: kills mouse NIH/3T3 fibroblasts. shares compounds with T cruzi growth-1. NIH/3T3 viability, CellTiter-Glo ATP luminescence, 90 h. cytotoxicity (signal decrease), % at 8.35 µM. 5,600 compounds, 14% hits;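 active means mean signal decrease across replicates above about 35% based on untreated-well scatter, with enough replicates individually passing, limit read from the data; inconclusive means no rule stated though some were filed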;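 further: 0% = median of neutral control wells and 100% = median of positive control wells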
3T3 cytotox 2: cytotoxicity in mouse NIH/3T3 fibroblasts | shares compounds with T cruzi growth-1 | NIH/3T3 viability, CellTiter-Glo ATP luminescence, 90 h | inhibition, % at 24.9 µM | 5,600 compounds, 56% hits;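 active means mean loss of cell viability signal at or above a set limit, and enough replicates individually reaching it; inconclusive means meets only the mean limit or only the replicate share; inactive means meets neither condition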;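 further: 0% = median of neutral control wells and 100% = median of positive control wells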
* = called active by the depositor; ? = inconclusive; / = no result given. Hits are enriched below; roughly 5.8% of the tested compounds scored in any of these assays.

SMILES	GASC1 inh	IDH1 R132H inh	Pf Dd2 inh	T cruzi growth-1	T cruzi growth-2	T cruzi growth-3	NIH3T3 tox	3T3 cytotox 2
C[C@H](CO)N1C[C@H](C)[C@H](CN(C)C(=O)Cc2ccncc2)Oc2cc(C3=CCCCC3)ccc2S1(=O)=O	0	?	-69	64	/	/	/	/
C[C@@H]1CN([C@@H](C)CO)C(=O)Cc2cc(NC(=O)Nc3cccc4ccccc34)ccc2O[C@H]1CN(C)Cc1ccc(Oc2ccccc2)cc1	-3	0	-47	?	105*	107*	21	21
O=C(C[C@H]1CC[C@H]2[C@@H](COC[C@@H](O)CN2CCC(F)(F)F)O1)NCc1ccc(Oc2ccccc2)cc1	-1	/	/	108*	85	11	39*	12
C[C@H]1CN([C@@H](C)CO)C(=O)c2cccc(NC(=O)c3ccncc3)c2O[C@@H]1CN(C)Cc1ccncc1	3	/	6	52	/	/	/	/
C[C@@H]1CN([C@@H](C)CO)S(=O)(=O)c2ccc(C#CCN(C)C)cc2O[C@H]1CN(C)S(=O)(=O)c1cccc(F)c1	8	0	-78	/	/	/	/	/
O=C(NCc1ccc(F)cc1)[C@@H]1[C@@H](CO)[C@@H]2Cn3c(cccc3=O)[C@@H]2N1CCC(F)(F)F	1	/	/	143*	-1	-5	0	1
C[C@@H]1CN([C@H](C)CO)C(=O)c2cc(C#CCC3CCCC3)cnc2O[C@H]1CN(C)C(=O)CC1CC1	-1	-1	-52	?	96*	23	19	83*
COc1ccccc1C#Cc1cnc2c(c1)C(=O)N([C@@H](C)CO)C[C@@H](C)[C@H](CN(C)C(=O)CC1CC1)O2	-2	-3	-60	108*	112*	111*	13	45*
Cc1ccnc(SCC(=O)Nc2sc3c(c2C(=O)Nc2ccccc2)CCCC3)n1	/	1	/	/	/	/	/	/
CC(C)CC#Cc1ccc([C@@H]2[C@H]3CN(S(=O)(=O)Cc4ccccc4)CCCCN3[C@H]2CO)cc1	5	/	-57	104*	99*	105*	24	106*
COC(=O)CSc1nnc(-c2sc3ccccc3c2Cl)n1-c1ccc(OC)cc1	/	0	/	/	/	/	/	/
COc1cccc(C#Cc2ccc3c(c2)O[C@H](CN(C)S(=O)(=O)c2ccccc2F)[C@@H](C)CN([C@H](C)CO)S3(=O)=O)c1	-4	0	-67	127*	109*	115*	24	42*
O=C(Nc1ccccc1)N1CCCCN2[C@H](C1)[C@H](c1ccc(-c3ccccc3)cc1)[C@@H]2CO	0	/	-69	128*	103*	43	12	9
C[C@@H]1CN([C@@H](C)CO)C(=O)c2cc(NS(=O)(=O)c3ccc(Cl)cc3)ccc2O[C@@H]1CN(C)Cc1ccc(C(=O)Nc2ccccc2N)cc1	-2	/	?	106*	108*	55	21	62*
Cn1cnc(S(=O)(=O)N2CCCCN3[C@H](C2)[C@@H](c2ccc(-c4cccc(F)c4)cc2)[C@@H]3CO)c1	0	/	34	103*	96*	5	6	?
COc1ccc(S(=O)(=O)N(C)C[C@@H]2OCCCC[C@@H](C)Oc3ccc(NC(=O)Nc4ccccc4)cc3C(=O)N([C@@H](C)CO)C[C@H]2C)cc1	-1	-1	-74	?	111*	67	-3	5
COc1cc(CO)cc(Br)c1OCc1cccc([N+](=O)[O-])c1	/	2	/	/	/	/	/	/
CN(C)C(=O)c1ccc(-c2ccc([C@H]3[C@@H](CO)N4CCCCN(C(=O)C5CCCC5)C[C@H]34)cc2)cc1	/	/	18	102*	105*	101*	15	39*
COc1cccc(-c2ccc3c(c2)[C@@H]2[C@@H](CCN2S(=O)(=O)c2ccccc2F)[C@@H](CO)N3)c1	0	/	11	?	98*	105*	28	101*
Cc1cccc(S(=O)(=O)N(C)C[C@H]2OCc3ccccc3-c3c(n(C)c4ccccc34)C(=O)N([C@H](C)CO)C[C@@H]2C)c1	-4	/	-76	75	/	/	/	/
CCN1[C@H](C(=O)OC)[C@@H](CO)[C@@H]2Cn3c(ccc(C4=CCCCC4)c3=O)[C@@H]21	2	/	-8	103*	56	-8	14	13
COc1ccccc1OCC(=O)Nc1sc2c(c1C#N)CCCCC2	/	0	/	/	/	/	/	/
C[C@@H]1CCCCO[C@@H](CN(C)C(=O)Nc2cccc3ccccc23)[C@H](C)CN([C@@H](C)CO)C(=O)c2cc(NS(=O)(=O)c3cccs3)ccc2O1	-2	-1	-46	101*	107*	41	6	-20
CN(C)CC(=O)N1CCCCN2[C@H](CO)[C@@H](c3ccc(/C=C/c4ccccc4)cc3)[C@@H]2C1	-2	/	-17	-21	/	/	/	/
O=C(CCCCCC(=O)N/N=C/c1ccncc1Br)NO	/	0	/	/	/	/	/	/
SMILES	GASC1 inh	IDH1 R132H inh	Pf Dd2 inh	T cruzi growth-1	T cruzi growth-2	T cruzi growth-3	NIH3T3 tox	3T3 cytotox 2
Cc1sc2nc(SCC(=O)N3CCC(c4noc5ccc(F)cc45)CC3)n(-c3ccccc3)c(=O)c2c1C	/	0	/	/	/	/	/	/
COc1ccc(C#Cc2ccc([C@H]3[C@H](CO)N4CCCCN(Cc5ccncc5)C[C@@H]34)cc2)cc1	4	/	-58	90*	109*	85	49*	105*
Cc1ccc(-c2nc3cc(Cl)ccc3o2)cc1NC(=O)COc1ccccc1[N+](=O)[O-]	/	0	/	/	/	/	/	/
CC(Sc1nnc(-c2ccc(Br)cc2)n1-c1ccccc1)C(=O)O (stereo not given)	/	13	/	/	/	/	/	/
C[C@H]1CN([C@@H](C)CO)C(=O)c2c(c3ccccc3n2C)-c2ccccc2CO[C@@H]1CN(C)S(=O)(=O)c1cccc(F)c1	7	/	-88*	102*	108*	86	-22	27*
COc1ccc(-c2ccc([C@@H]3[C@@H](CO)N4CCCCN(C(=O)c5ccc6c(c5)OCO6)C[C@H]34)cc2)cc1	-1	/	-23	98*	79	33	21	98*
CC(NS(=O)(=O)c1ccccc1)C(=O)Nc1ccc(Cl)c(C(F)(F)F)c1 (stereo not given)	/	0	/	/	/	/	/	/
CCc1ccccc1OCC(=O)Nc1ccc(C)cc1[N+](=O)[O-]	/	0	/	/	/	/	/	/
C[C@@H]1CN([C@H](C)CO)C(=O)c2cc(NS(=O)(=O)c3ccc(F)cc3)ccc2O[C@@H](C)CCCCO[C@H]1CN(C)Cc1ccc2c(c1)OCO2	2	-4	-48	112*	106*	85	29	104*
Cc1ccc2oc(C(=O)Nc3sc4c(c3C(=O)NCc3ccco3)CCC4)c(C)c2c1	/	0	/	/	/	/	/	/
COc1ccc(S(=O)(=O)N(C)C[C@H]2OCCCC[C@H](C)Oc3ccc(NC(=O)Nc4ccc(C(F)(F)F)cc4)cc3C(=O)N([C@H](C)CO)C[C@@H]2C)cc1	-1	/	-62	87	/	/	/	/

Compound activity from PubChem BioAssay.
